The values below come from ChEMBL document CHEMBL1123889, “Improved synthesis and antitumor activity of 1-deazaadenosine” (J Med Chem, 1987).

Data set [1] relates to L1210. Nature of the data set: Antitumor activity against leukemia L1210 cells at 6.3 mg/kg/day expressed as mean survival of treated mice (T) to untreated (C) was reported. The class given is functional, Mus musculus.
Data set [2] deals with L1210. Description: Antitumor activity against leukemia L1210 cells at 12.5 mg/kg/day expressed as mean survival of treated mice (T) to untreated (C) was reported. The class given is functional, Mus musculus.
Data set [3] concerns Mus musculus. Description: Antitumor activity against leukemia P388/DX cells at 3.1 mg/kg/day expressed as mean survival of treated mice (T) to untreated (C) was reported. The class given is functional. Put shortly:
(§1)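 BDF1 mice given 10^6 doxorubicin-resistant P388 cells ip; the line was kept by weekly ip passage with doxorubicin. Compound was dissolved in distilled water just before use and given ip daily for 7 days from 24 h post-inoculation; 10 mice per dose. %T/C = median survival of treated/control ×100, with 125 significant. Toxicity was judged by autopsy (spleen and liver shrinkage).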

Data set [4] relates to Mus musculus. Description: Antitumor activity against leukemia P388/DX cells at 3.1 mg/kg/day expressed as toxic deaths in mice was reported; 0/10 mice. The class given is functional. Put shortly: as §1
For data set [5], the system named is Mus musculus. Description: Antitumor activity against leukemia P388/DX cells at 12.5 mg/kg/day expressed as toxic deaths in mice was reported; 0/10 mice. The class given is functional. Put shortly: as §1
Data set [6] has as its system L1210. Description: Antitumor activity against leukemia L1210 cells at 12.5 mg/kg/day expressed as Number of mice died for toxicity to number of treated mice; 0/10 mice. The class given is functional, Mus musculus.
The test system of data set [7] is L1210. Description: Antitumor activity against leukemia L1210 cells at 25.0 mg/kg/day expressed as mean survival of treated mice (T) to untreated (C) was reported. The class given is functional, Mus musculus.
Data set [8] deals with HeLa. Nature of the data set: The compound was tested in vitro for antitumor activity(50% inhibition of tumor cell growth) against HeLa human cell lines after 144 hr. The class given is functional. The note with it: read-out: ID50 (the source's name). Put shortly: (§2)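 5 × 10^5 exponentially growing cells exposed to varying drug concentrations for 144 h, then counted with a Coulter counter. ID50 is the drug concentration in culture medium giving 50% inhibition of cell growth versus untreated controls.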

Data set [9] has as its system HeLa. Description: The compound was tested in vitro for antitumor activity(50% inhibition of tumor cell growth) against HeLa human cell lines after 72 hr. The class given is functional. The note with it: read-out: ID50 (the source's name). Put shortly: (§3)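 5 × 10^5 exponentially growing human tumour cells were exposed to a range of drug concentrations for the stated time (72 or 144 h), then counted on a Coulter counter. ID50 is the concentration in the culture medium giving 50% inhibition of cell growth relative to untreated controls.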

Data set [10] relates to L1210. Nature of the data set: Antitumor activity against leukemia L1210 cells at 6.3 mg/kg/day expressed as Number of mice died for toxicity to number of treated mice; 0/10 mice. The class given is functional, Mus musculus.
The test system of data set [11] is Mus musculus. Nature of the data set: Antitumor activity against leukemia P388/DX cells at 12.5 mg/kg/day expressed as mean survival of treated mice (T) to untreated (C) was reported. The class given is functional. Put shortly:
as §1

Data set [12] relates to KB. Nature of the data set: The compound was tested in vitro for antitumor activity(50% inhibition of tumor cell growth) against KB human cell lines after 72 hr. The class given is functional. The note with it: read-out: ID50 (the source's name). Put shortly: as §3
Data set [13] relates to Mus musculus. Description: Antitumor activity against leukemia P388/DX cells at 6.3 mg/kg/day expressed as mean survival of treated mice (T) to untreated (C) was reported. The class given is functional. Put shortly: as §1
For data set [14], the system named is Mus musculus. Description: Antitumor activity against leukemia P388/DX cells at 6.3 mg/kg/day expressed as toxic deaths in mice was reported; 0/10 mice. The class given is functional. Put shortly:
as §1

For data set [15], the system named is L1210. Description: (§4) The compound was tested in vitro for antitumor activity(50% inhibition of tumor cell growth) against the L1210 murine cell lines after 72 hours. The class given is functional. The note with it: Mus musculus, L1210, 72 h; read-out: ID50 (the source's name). Put shortly:
(§5)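 Murine leukemia cells (P388, the doxorubicin-resistant subline P388/DX, or L1210) were grown as suspension cultures in 1640 medium with 10% fetal calf serum, 20 µM 2-mercaptoethanol, […] and antibiotics, at 37 °C in humidified 5% CO2. 5 × 10^5 exponentially growing cells were exposed to a range of drug concentrations for 72 h, then Coulter-counted. ID50 is the concentration giving 50% growth inhibition versus untreated controls.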

Data set [16] concerns P388. Description: (§6) The compound was tested in vitro for antitumor activity(50% inhibition of tumor cell growth) against the P388 murine cell lines after 72 hours. Conditions: Mus musculus, P388, 72 h; read-out: ID50 (the source's name). The class given is functional. Put shortly: as §5
Data set [17] is filed under the species Mus musculus. Nature of the data set: (§7) The compound was tested in vitro for antitumor activity(50% inhibition of tumor cell growth) against the P388/doxorubicin resistant murine cell lines after 72 hours. The class given is functional. The note with it: P388, 72 h, read-out: ID50 (the source's name). Put shortly:
as §5

Data set [18] relates to KB. Nature of the data set: The compound was tested in vitro for antitumor activity(50% inhibition of tumor cell growth) against KB human cell lines after 144 hr. The class given is functional. The note with it: read-out: ID50 (the source's name). Put shortly: as §2
Data set [19] deals with L1210. Description: Antitumor activity against leukemia L1210 cells at 25.0 mg/kg/day expressed as Number of mice died for toxicity to number of treated mice; 6/10 mice. The class given is organism-based. The note with it: mouse, in vivo.
The test system of data set [20] is Mus musculus. Nature of the data set: Antitumor activity against leukemia P388/DX cells at 150.0 mg/kg/day expressed as toxic deaths in mice was reported; 2/20 mice. The note with it: in vivo.
For data set [21], the system named is L1210. Nature of the data set: Antitumor activity against leukemia L1210 cells at 150.0 mg/kg/day expressed as mean survival of treated mice (T) to untreated (C) was reported. The class given is functional, Mus musculus.
The subject of data set [22] is L1210. Nature of the data set: Antitumor activity against leukemia L1210 cells at 150.0 mg/kg/day expressed as Number of mice died for toxicity to number of treated mice; 0/10 mice. The class given is functional, Mus musculus.
The test system of data set [23] is Mus musculus. Nature of the data set: Antitumor activity against leukemia P388/DX cells at 300.0 mg/kg/day expressed as mean survival of treated mice (T) to untreated (C) was reported. The class given is functional. Put shortly: (§8)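 BDF1 mice given 10^6 doxorubicin-resistant P388 cells ip. Compound was dissolved in distilled water just before use and given ip daily for 9 days from 24 h post-inoculation. %T/C = median survival of treated/control ×100, with 125 significant. Toxic deaths were judged by gross autopsy, mainly from reduced spleen and liver size.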

The subject of data set [24] is Mus musculus. Description: Antitumor activity against leukemia P388/DX cells at 150.0 mg/kg/day expressed as mean survival of treated mice (T) to untreated (C) was reported. The class given is functional. Put shortly: as §8
Data set [25] deals with L1210. Nature of the data set: Antitumor activity against leukemia L1210 cells at 75.0 mg/kg/day expressed as Number of mice died for toxicity to number of treated mice; 0/10 mice. The class given is functional, Mus musculus.
Data set [26] has as its system Mus musculus. Description: Antitumor activity against leukemia P388/DX cells at 100.0 mg/kg/day expressed as mean survival of treated mice (T) to untreated (C) was reported. The class given is functional. Put shortly: as §8
In data set [27] the test system is Mus musculus. Nature of the data set: Antitumor activity against leukemia P388/DX cells at 300.0 mg/kg/day expressed as toxic deaths in mice was reported; 8/20 mice. Conditions: in vivo.
Data set [28] concerns Mus musculus. Nature of the data set: Antitumor activity against leukemia P388/DX cells at 100.0 mg/kg/day expressed as toxic deaths in mice was reported; 0/10 mice. The class given is functional. Put shortly: as §8
For data set [29], the system named is L1210. Nature of the data set: Antitumor activity against leukemia L1210 cells at 75.0 mg/kg/day expressed as mean survival of treated mice (T) compared to untreated (C) was reported. The class given is functional, Mus musculus.
The subject of data set [30] is P388. Described as §6. Conditions: Mus musculus, P388, 72 h; read-out: ID50 (the source's name). The class given is functional. Put shortly:
(§9)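 Suspension cultures were grown in 1640 medium with 10% fetal calf serum, 20 µM 2-mercaptoethanol, […] and antibiotics at 37 °C in 5% CO2. 5×10^5 exponentially growing cells were exposed to varying drug concentrations for 72 h, then counted with a Coulter counter. ID50 is the concentration giving 50% growth inhibition versus untreated controls.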
This is another data set of the same source.

Data set [31] is filed under the species Mus musculus. Described as §7. The class given is functional. The note with it: P388, 72 h, read-out: ID50 (the source's name). Put shortly:
as §9
The source holds these as a separate data set.

For data set [32], the system named is L1210. Described as §4. The class given is functional. Conditions: Mus musculus, L1210, 72 h; read-out: ID50 (the source's name). Put shortly:
as §9
This is another data set of the same source.

For the molecule `Nc1ccnc2c1ncn2[C@@H]1O[C@H](CO)[C@@H](O)[C@H]1O`, the T/C in the data set on L1210 [1] is 100%; in the data set on L1210 [2], 113%; in the data set on Mus musculus [3] it was 106%; in the data set on L1210 [7], 88%; in the data set on Mus musculus [11], 111%; with Mus musculus [13], 106%. Moreover, the Activity was 0 in the data set on Mus musculus [4]; 0 with Mus musculus [5]; 0 with L1210 [6]; 0 with L1210 [10]; 0 in the data set with Mus musculus [14]; 6 in the data set with L1210 [19]. Moreover, the IC50 in the data set with HeLa [8] came out at 1200 nM; in the data set on HeLa [9], 1.2 µM; with KB [12] it was 0.3 µM; with L1210 [15] it was 1.8 µM; in the data set on P388 [16] it was 1.1 µM; in the data set listed under Mus musculus [17], 0.4 µM. For the same molecule, the IC50 in the data set with KB [18] came to 600 nM.

In the case of `O=[N+]([O-])c1ccnc2c1ncn2C1O[C@H](CO)[C@@H](O)[C@H]1O` (some centres not stated), the Activity in the data set on Mus musculus [20] is 2; in the data set with L1210 [22], 0; in the data set with L1210 [25] it was 0; in the data set with Mus musculus [27], 8; with Mus musculus [28], 0. Further, the T/C in the data set with L1210 [21] was 106%; in the data set with Mus musculus [23], 22%; with Mus musculus [24] it was 97%; with Mus musculus [26] it was 95%; in the data set with L1210 [29] it was 106%. In addition, the IC50 in the data set with HeLa [8] came to 27000 nM; with HeLa [9], 64.1 µM; in the data set on KB [12], 33.8 µM; with L1210 [15], 11.8 µM; with P388 [16], 12.5 µM; in the data set listed under Mus musculus [17] it was 8.1 µM. Besides, in the data set with KB [18], the IC50 was determined as 13100 nM.

Turning to `Nc1ncnc2c1ncn2[C@@H]1O[C@H](CO)[C@@H](O)[C@H]1O` [ADENOSINE], the IC50 came out at 27700 nM in the data set with HeLa [8]; 46 µM in the data set with HeLa [9]; 89.8 µM in the data set on KB [12]; 23.6 µM in the data set with L1210 [15]; 12.7 µM in the data set on P388 [16]; 10.8 µM in the data set filed under Mus musculus [17]. The IC50 in the data set with KB [18] was found to be 25400 nM.

Regarding `Nc1ccn([C@@H]2O[C@H](CO)[C@@H](O)[C@@H]2O)c(=O)n1` [CYTARABINE], the IC50 with HeLa [8] worked out at 100 nM; in the data set on HeLa [9], 0.6 µM; with KB [12], 1 µM; in the data set with L1210 [15] it was 0.02 µM; in the data set on P388 [16], 0.02 µM; in the data set listed under Mus musculus [17] it was 0.01 µM. Moreover, the IC50 in the data set with KB [18] turned out to be 1100 nM.

`O=c1[nH]cc(F)c(=O)[nH]1` [FLUOROURACIL]: the IC50 in the data set on P388 [30] amounted to 300 nM; in the data set on HeLa [8], 800 nM; in the data set on HeLa [9], 6.1 µM; in the data set with KB [12] it was 13.8 µM; in the data set filed under Mus musculus [31] it was 100 nM; with L1210 [32] it was 400 nM. Also, the IC50 with KB [18] is 2000 nM.

What is called T/C is the result in the treated group divided by that in the control group, in per cent.
